Test results taken from ChEMBL document CHEMBL1122143, “Adriamycin analogues. Preparation and biological evaluation of some N-perfluoroacyl analogues of daunorubicin, adriamycin, and N-(trifluoroacetyl)adriamycin 14-valerate and their 9,10-anhydro derivatives” (1982).

Assays:
Format in all cases: functional
CCRF-CEM = test: Inhibitory activity against CCRF-CEM(human leukemic lymphoblastic) cells in culture.; conditions: read-out: ID50 (the source's name)
In short: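 Human leukemic lymphoblastic CCRF-CEM cells grown in culture with continuous drug exposure for 48 h; growth inhibition measured.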

Mus musculus [1] = test: In vivo growth inhibitory activity was measured against murine P388 leukemia cells as Percent increase in life span at the dose of 40.0 mg/kg/day
In short: (§1)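 Murine P388 leukemia model: 10⁶ tumor cells inoculated ip on day 0. Compound given ip once daily on days 1-4 at the stated dose. Activity was expressed as percent increase in life span relative to untreated controls.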

Mus musculus [2] = test: In vivo growth inhibitory activity was measured against murine P388 leukemia cells as Percent increase in life span at the dose of 20.0 mg/kg/day; in short: as §1
Mus musculus [3] = test: In vivo growth inhibitory activity was measured against murine P388 leukemia cells as Percent increase in life span at the dose of 50.0 mg/kg/day; in short: as §1
Mus musculus [4] = test: In vivo growth inhibitory activity was measured against murine P388 leukemia cells as percent increase in life span at the dose of 40.0 mg/kg/day; in short: as §1
Mus musculus [5] = test: In vivo growth inhibitory activity was measured against murine P388 leukemia cells as Percent increase in life span at the dose of 80.0 mg/kg/day; in short: as §1
Mus musculus [6] = test: In vivo growth inhibitory activity was measured against murine P388 leukemia cells as Percent increase in life span at the dose of 2.0 mg/kg/day; in short: as §1
Mus musculus [7] = test: In vivo growth inhibitory activity was measured against murine P388 leukemia cells as Percent increase in life span at the dose of 4.0 mg/kg/day; in short: as §1

SMILES: CCCCC(=O)OCC(=O)[C@]1(O)Cc2c(O)c3c(c(O)c2[C@@H](OC2CC(NC(=O)C(F)(F)F)C(O)C(C)O2)C1)C(=O)c1c(OC)cccc1C3=O (stereo partly drawn)
- IC50 (CCRF-CEM): 240 nM
- ILS at 40 mg/kg/day (Mus musculus [1]): 429%

SMILES: COc1cccc2c1C(=O)c1c(O)c3c(c(O)c1C2=O)C[C@@](O)(C(=O)CO)C[C@@H]3OC1CC(NC(=O)C(F)(F)F)C(O)C(C)O1 (stereo partly drawn)
- IC50 (CCRF-CEM): 230 nM
- ILS at 20 mg/kg/day (Mus musculus [2]): 481%

SMILES: COc1cccc2c1C(=O)c1c(O)c3c(c(O)c1C2=O)C[C@@](O)(C(=O)CO)C[C@@H]3OC1CC(NC(=O)C(F)(F)C(F)(F)F)C(O)C(C)O1 (stereo partly drawn)
- ILS at 50 mg/kg/day (Mus musculus [3]): 372%
- IC50 (CCRF-CEM): 410 nM

SMILES: COc1cccc2c1C(=O)c1c(O)c3c(c(O)c1C2=O)C=C(C(C)=O)C[C@@H]3OC1CC(NC(=O)C(F)(F)C(F)(F)F)C(O)C(C)O1 (stereo partly drawn)
- IC50 (CCRF-CEM): 500 nM

SMILES: COc1cccc2c1C(=O)c1c(O)c3c(c(O)c1C2=O)C[C@@](O)(C(=O)CO)C[C@@H]3OC1CC(NC(=O)C(F)(F)C(F)(F)C(F)(F)F)C(O)C(C)O1 (stereo partly drawn)
- ILS at 50 mg/kg/day (Mus musculus [3]): 54%
- IC50 (CCRF-CEM): 1490 nM

SMILES: COc1cccc2c1C(=O)c1c(O)c3c(c(O)c1C2=O)C=C(C(C)=O)C[C@@H]3OC1CC(NC(=O)C(F)(F)C(F)(F)C(F)(F)F)C(O)C(C)O1 (stereo partly drawn)
- IC50 (CCRF-CEM): > 13800 nM

SMILES: CCCCC(=O)OCC(=O)[C@]1(O)Cc2c(O)c3c(c(O)c2[C@@H](OC2CC(NC(=O)C(F)(F)C(F)(F)C(F)(F)F)C(O)C(C)O2)C1)C(=O)c1c(OC)cccc1C3=O (stereo partly drawn)
- ILS at 50 mg/kg/day (Mus musculus [3]): 0%
- IC50 (CCRF-CEM): > 1140 nM

SMILES: COc1cccc2c1C(=O)c1c(O)c3c(c(O)c1C2=O)C=C(C(=O)CO)C[C@@H]3OC1CC(NC(=O)C(F)(F)C(F)(F)C(F)(F)F)C(O)C(C)O1 (stereo partly drawn)
- IC50 (CCRF-CEM): 7300 nM

SMILES: CCCCC(=O)OCC(=O)C1=Cc2c(O)c3c(c(O)c2[C@@H](OC2CC(NC(=O)C(F)(F)C(F)(F)C(F)(F)F)C(O)C(C)O2)C1)C(=O)c1c(OC)cccc1C3=O (stereo partly drawn)
- IC50 (CCRF-CEM): 2310 nM

SMILES: COc1cccc2c1C(=O)c1c(O)c3c(c(O)c1C2=O)C[C@@](O)(C(C)=O)C[C@@H]3OC1CC(NC(=O)C(F)(F)C(F)(F)C(F)(F)F)C(O)C(C)O1 (stereo partly drawn)
- IC50 (CCRF-CEM): > 1350 nM
- ILS at 40 mg/kg/day (Mus musculus [1]): 45%

SMILES: CCCCC(=O)OCC(=O)C1=Cc2c(O)c3c(c(O)c2[C@@H](OC2CC(NC(=O)C(F)(F)F)C(O)C(C)O2)C1)C(=O)c1c(OC)cccc1C3=O (stereo partly drawn)
- IC50 (CCRF-CEM): 1190 nM
- ILS at 40 mg/kg/day (Mus musculus [1]): 27%

SMILES: COc1cccc2c1C(=O)c1c(O)c3c(c(O)c1C2=O)C=C(C(C)=O)C[C@@H]3OC1CC(NC(=O)C(F)(F)F)C(O)C(C)O1 (stereo partly drawn)
- ILS at 40 mg/kg/day (Mus musculus [1]): 45%

SMILES: COc1cccc2c1C(=O)c1c(O)c3c(c(O)c1C2=O)C=C(C(=O)CO)C[C@@H]3OC1CC(NC(=O)C(F)(F)C(F)(F)F)C(O)C(C)O1 (stereo partly drawn)
- IC50 (CCRF-CEM): 8410 nM

SMILES: COc1cccc2c1C(=O)c1c(O)c3c(c(O)c1C2=O)C[C@@](O)(C(C)=O)C[C@@H]3OC1CC(NC(=O)C(F)(F)C(F)(F)F)C(O)C(C)O1 (stereo partly drawn)
- ILS at 50 mg/kg/day (Mus musculus [3]): 27%
- IC50 (CCRF-CEM): 1010 nM

SMILES: COc1cccc2c1C(=O)c1c(O)c3c(c(O)c1C2=O)C=C(C(=O)CO)C[C@@H]3OC1CC(NC(=O)C(F)(F)F)C(O)C(C)O1 (stereo partly drawn)
- IC50 (CCRF-CEM): 5790 nM
- ILS at 40 mg/kg/day (Mus musculus [4]): 63%

SMILES: COc1cccc2c1C(=O)c1c(O)c3c(c(O)c1C2=O)C[C@@](O)(C(C)=O)C[C@@H]3OC1CC(NC(=O)C(F)(F)F)C(O)C(C)O1 (stereo partly drawn)
- IC50 (CCRF-CEM): 270 nM
- ILS at 80 mg/kg/day (Mus musculus [5]): 83%

SMILES: CCCCC(=O)OCC(=O)C1=Cc2c(O)c3c(c(O)c2[C@@H](OC2CC(NC(=O)C(F)(F)C(F)(F)F)C(O)C(C)O2)C1)C(=O)c1c(OC)cccc1C3=O (stereo partly drawn)
- IC50 (CCRF-CEM): 560 nM

SMILES: CCCCC(=O)OCC(=O)[C@]1(O)Cc2c(O)c3c(c(O)c2[C@@H](OC2CC(NC(=O)C(F)(F)C(F)(F)F)C(O)C(C)O2)C1)C(=O)c1c(OC)cccc1C3=O (stereo partly drawn)
- ILS at 50 mg/kg/day (Mus musculus [3]): 0%
- IC50 (CCRF-CEM): 1180 nM

SMILES: COc1cccc2c1C(=O)c1c(O)c3c(c(O)c1C2=O)C[C@@](O)(C(C)=O)C[C@@H]3O[C@H]1C[C@H](N)[C@H](O)[C@H](C)O1 [DAUNORUBICIN]
- IC50 (CCRF-CEM): 40 nM
- ILS at 2 mg/kg/day (Mus musculus [6]): 91%

SMILES: COc1cccc2c1C(=O)c1c(O)c3c(c(O)c1C2=O)C[C@@](O)(C(=O)CO)C[C@@H]3O[C@H]1C[C@H](N)[C@H](O)[C@H](C)O1 [DOXORUBICIN]
- ILS at 4 mg/kg/day (Mus musculus [7]): 132%
- IC50 (CCRF-CEM): 66 nM
